Assay outcomes as filed in PubChem.
APJ agonist: agonists of human apelin receptor APJ, primary screen, CHO-K1 cells, PathHunter beta-arrestin, luminescence | 0.11% of 330,000 active | activation, % at 20 µM | 0% DMSO wells, 100% apelin;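 active means activation more than six SD over the plate average, tested at 20 µM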
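Material: CHO-K1 APJ beta-arrestin complementation cell line; Input: cell density 1000 per well; Incubation: compound stimulation 90 min at 25 °C, detection 60 min; Signal: luminescence from split beta-galactosidase complementation, Galacton Star/Emerald II substrate; Controls: DMSO-only wells as negative, 10 nM Apelin-13 as positive control.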
EBI2 block: EBI2 receptor antagonists, beta-arrestin recruitment, primary screen, cell-based, luminescence, 7a,25-OHC stimulation, uHTS | AID 651636, 2012 | 7a,25-OHC stimulated | 0.81% of 360,000 active | inhibition, % at 5 µM; in the data active means inhibition above about 38%;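 further: enzyme fragment complementation signal reports receptor beta-arrestin coupling in cells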
m5-HT2A agonist: mouse Htr2a agonists via beta-arrestin recruitment, primary screen, cell-based, luminescence; activation, % at 7.6 µM; 5-hydroxytryptamine receptor 2A (Mus musculus), P35363; CHO-K1 mHTR2A beta-arrestin complementation; percent of 30 µM serotonin response; 0.66% of 360,000 active;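 active means activation above a run cutoff, the mean activation of all tested compounds plus 3 SD, cut at about 14% in these data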
Target sequence (P35363 whole entry, looked up): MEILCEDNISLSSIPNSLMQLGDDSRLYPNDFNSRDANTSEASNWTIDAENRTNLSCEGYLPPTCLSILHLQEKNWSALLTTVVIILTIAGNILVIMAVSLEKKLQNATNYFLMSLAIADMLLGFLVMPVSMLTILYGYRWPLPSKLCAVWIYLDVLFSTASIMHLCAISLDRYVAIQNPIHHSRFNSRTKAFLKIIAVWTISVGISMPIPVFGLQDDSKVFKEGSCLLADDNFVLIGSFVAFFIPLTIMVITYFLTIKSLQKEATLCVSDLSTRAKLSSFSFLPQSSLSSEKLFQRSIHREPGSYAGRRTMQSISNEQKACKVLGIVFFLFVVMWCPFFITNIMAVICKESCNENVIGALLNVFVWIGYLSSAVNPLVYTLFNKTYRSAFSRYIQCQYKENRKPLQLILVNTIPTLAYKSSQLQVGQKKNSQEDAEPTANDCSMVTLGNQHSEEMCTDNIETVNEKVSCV
CCR6 antagonist: CCR6 receptor antagonists, primary screen, cell-based, CHO-K1, luminescence, beta-arrestin, uHTS. CHO-K1 CCR6 PathHunter beta-arrestin, CCL20-stimulated. inhibition, % at 20 µM. 0.49% of 340,000 active. AID 493098, 2011;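 active means compounds whose inhibition of the agonist-driven luminescence signal at 20 µM reaches about 50%, limit read from the data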;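 further: cells stimulated with CCL20 at 14 nM final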
APJ antagonist: antagonists of human apelin receptor APJ, primary screen, CHO-K1 cells, beta-arrestin complementation, luminescence; 0.32% of 330,000 active; P35414; inhibition, % at 20 µM;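 active means inhibition above about 40% at 20 µM, limit read from the data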;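 further: cells challenged with 10 nM apelin-13 agonist together with compound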
CXCR6 block: CXCR6 receptor inhibitors, primary screen, cell-based, beta-arrestin, luminescence, CHO-K1 PathHunter, 1536-well; C-X-C chemokine receptor type 6 (Homo sapiens), O00574; inhibition, % at 20 µM; 0.36% of 360,000 active; AID 602244, 2012; in the data active means inhibition above about 34%, passing the limit was not always enough;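 further: antagonist mode with CXCL16 agonist at 10 nM final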
MOR ag counter: OPRM1 agonists via beta-arrestin recruitment, confirmation, counter-screen for mouse HTR2A agonist project, cell-based, luminescence, single concentration; shares compounds with m5-HT2A agonist; U2OS OPRM1 beta-arrestin PathHunter; DMSO 0%, DAMGO 9.3 µM 100%; activation, % at 9.3 µM; 5.3% of 2,300 active; AID 624380, 2012;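 active means mean activation above the mean of DMSO-only wells plus 3 SD, cut at about 0.5% in these data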
HTR2A ag conf: mouse HTR2A agonists, beta-arrestin recruitment, confirmation, cell-based, luminescence, CHO-K1 PathHunter, triplicate; DMSO 0%, 30 µM serotonin 100%; shares compounds with m5-HT2A agonist; activation, % at 7.6 µM; 19% of 2,300 active;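 active means mean activation across triplicates above the hit threshold derived in the original primary screen, cut at about 15% in these data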
A number is an active result; – = inactive; · = no result given. This is a sample that favours compounds with a hit; in the whole collection about 2.1% have one here.

SMILES	APJ agonist	EBI2 block	m5-HT2A agonist	CCR6 antagonist	APJ antagonist	CXCR6 block	MOR ag counter	HTR2A ag conf
O=C(NCc1ccco1)C(=S)N1CCCC1	–	–	–	–	–	–	·	·
O=C(c1ccco1)N1CCN(c2nc3ccsc3c(=O)s2)CC1	–	–	42	–	–	–	–	–
O=C(Nc1nnc(-c2ccncc2)o1)c1ccccc1	–	–	–	–	–	–	·	·
COc1ccc(N2C(=O)CSC2c2cccc(OC)c2OC)cc1 (stereo not given)	·	–	19	–	·	–	–	–
Cc1ccc(S(=O)(=O)N(CC(=O)N/N=C/c2cccc(Cl)c2)c2cccc3cccnc23)cc1	–	–	–	–	–	–	·	·
COc1ccc(S(=O)(=O)N(C)CC(=O)N2CCN(C)CC2)cc1Cl	–	–	–	–	–	–	·	·
COc1ccccc1-c1noc(CCCC(=O)Nc2ccc(C(N)=O)cc2)n1	–	–	–	–	–	–	·	·
CCC(=O)Nc1nnc(SCc2cccc(F)c2)s1	–	–	21	–	–	–	–	–
Nc1ccc(S(=O)(=O)Nc2ccnn2-c2ccccc2)cc1	–	–	19	–	–	–	–	–
CN(c1nnc(N)s1)C1CCCCC1	–	–	–	–	–	–	·	·
c1ccc(CCNc2ccc3nncn3n2)cc1	–	–	16	–	–	–	–	–
CCOC(=O)c1c(NC(=O)Cn2nc(C(=O)O)c3ccccc3c2=O)sc2c1CCC(C)C2 (stereo not given)	–	–	–	–	–	–	·	·
COc1ccc(C)cc1NC(=O)c1ccc(CN2CCN(c3ccccc3)CC2)cc1	–	–	36	–	–	–	–	61
Cc1ccc(NC(=O)CSc2nc(N)cc(=O)[nH]2)cc1S(=O)(=O)N1CCCCCC1	–	–	15.7	–	–	–	–	–
CCNc1nc(NC(C)CC)nc(Oc2ccc(=O)[nH]n2)n1 (stereo not given)	–	–	–	–	–	–	·	·
Cc1ccc(COc2cccc(/C=N/NC(=O)c3nnn(-c4nonc4N)c3C)c2)cc1	–	–	–	–	–	–	·	·
CC(C)NC(=O)C1(C)CCN1C(=O)c1ccc(F)c(Cl)c1 (stereo not given)	·	–	15	·	·	–	–	–
O=[N+]([O-])c1cc2ncccc2c2ncccc12	·	–	15	·	·	–	–	–
COc1ccc(C2CC(c3ccc(Br)cc3)=NN2C(=S)Nc2ccccc2)cc1 (stereo not given)	–	–	–	–	–	–	·	·
COc1cccc(CN2CCC(Oc3ccc(C(=O)N4CCCCC4)cc3)CC2)c1	–	–	–	–	–	–	·	·
N#C/C(=N\Nc1ccc(Cl)cc1)C(=O)c1ccccc1	–	–	–	–	–	–	·	·
COc1ccc(OCC(=O)NNC(=O)c2cc3ccccc3o2)cc1	–	–	–	–	–	–	·	·
COC(=O)c1cc(=O)n(Cc2cccs2)c(=Nc2ccccc2)s1	–	–	–	–	–	–	·	·
CC(C)C(=O)Nc1ccc(C(=O)NNC(=S)NC(=O)c2ccco2)cc1	–	–	15	–	–	–	–	–
Cc1nn(-c2ccccc2)c2c1C(c1cccs1)C(C#N)=C(N)O2 (stereo not given)	–	–	–	–	–	–	·	·
SMILES	APJ agonist	EBI2 block	m5-HT2A agonist	CCR6 antagonist	APJ antagonist	CXCR6 block	MOR ag counter	HTR2A ag conf
CC(C)c1cc(C(=O)N2CCCC(Nc3ccc(F)cc3)C2)nc(N)n1 (stereo not given)	–	–	16	–	–	–	–	–
CCCC[C@@H]1C=C(C(=O)O)[C@H](c2ccc3c(c2)OCO3)N1S(=O)(=O)c1ccc(C)cc1	–	–	16	–	–	–	1.3	–
COc1ccc2oc(C(=O)Nc3nc4ccccc4[nH]3)c(C)c2c1	–	–	149	–	–	–	–	56
Cc1csc(NC(=O)c2cc3c(s2)CCC3)n1	–	–	–	–	–	–	·	·
Cn1nc(C(=O)NNC(=O)COc2ccccc2)c2ccccc2c1=O	–	–	–	–	–	–	·	·
COc1ccc(CCNC(=O)CC(C)S(=O)(=O)c2ccc3c(c2)NC(=O)CO3)cc1OC (stereo not given)	–	–	15	–	–	–	–	–
O=C(Nc1ccc2c(c1)OCCO2)C(CCc1ccccc1)N1CCN(c2ccc(F)cc2)CC1 (stereo not given)	·	–	–	·	·	–	·	·
c1ccc2cc(CN3CCOCC3)ccc2c1	–	–	20	–	–	–	–	–
Cn1c(SCC(=O)NCC2CCCO2)nnc1-c1c[nH]c2ccccc12 (stereo not given)	–	–	37	–	–	–	–	–
CC(=O)NC(c1ccccc1)c1cc(Cl)c2cccnc2c1O (stereo not given)	–	–	–	–	–	–	·	·
CCOc1cc(NC(=S)Nc2cccc(C)c2)c(OCC)cc1NC(=O)CC(C)C	·	–	–	–	·	–	·	·
Cn1cc(C(=O)c2ccc(Cl)cc2Cl)cc1C(=O)N/N=C(\N)COc1ccc(Cl)cc1	–	–	14.5	–	–	–	–	–
COc1ccccc1N1CCN(C(=O)c2ccc3ncsc3c2)CC1	·	–	–	–	·	–	·	·
Cc1cccc(C(=O)N2CCN(c3ccc([N+](=O)[O-])c(N4CCOCC4)c3)CC2)c1	–	–	–	–	–	–	·	·
CCOC(=O)CSc1nnc(C)c(=O)[nH]1	–	–	–	–	–	–	·	·
Clc1ccc(CN2CCN(c3ccccc3)CC2)cn1	–	–	22	–	–	–	–	81
COc1ccc(-c2cnc3c(NC=O)cc(-c4ccc(C(=O)N5CCOCC5)cc4)cn23)cc1OC	·	–	17	·	·	–	–	–
C=C(C)c1cccc(C(C)(C)NC(=O)Nc2ccc(OC)nc2)c1	–	–	45	–	–	–	–	16
COCCN1C(=O)N(c2ccc(OC)cc2)C(=O)C1CC(=O)Nc1cccc(F)c1 (stereo not given)	–	–	–	–	–	–	·	·
